Active and inactive are the calls of the source. No cut-off for these calls is given here.
Key:
[1] = molecular target: 11-beta-hydroxysteroid dehydrogenase 1 (Homo sapiens, UniProt P28845); assay: Inhibition of human 11betaHSD1 expressed in CHO cells by cell based assay
[2] = molecular target: T1, 11-beta-hydroxysteroid dehydrogenase type 2 (Homo sapiens) (UniProt P80365); assay: Inhibition of 11betaHSD2 at 100 uM by cell based assay
T1 sequence (whole entry): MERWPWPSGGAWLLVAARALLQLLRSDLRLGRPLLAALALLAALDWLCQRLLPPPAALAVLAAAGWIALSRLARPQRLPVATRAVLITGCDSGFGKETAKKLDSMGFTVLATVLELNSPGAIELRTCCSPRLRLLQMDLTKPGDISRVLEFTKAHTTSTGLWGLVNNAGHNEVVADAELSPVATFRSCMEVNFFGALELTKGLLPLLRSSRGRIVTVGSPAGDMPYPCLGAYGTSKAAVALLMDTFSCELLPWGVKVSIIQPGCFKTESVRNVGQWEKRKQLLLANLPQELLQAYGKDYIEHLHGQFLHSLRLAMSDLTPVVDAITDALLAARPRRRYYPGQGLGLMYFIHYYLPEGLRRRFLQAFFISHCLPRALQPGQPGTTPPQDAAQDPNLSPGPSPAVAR

[3] = molecular target: T2, 11-beta-hydroxysteroid dehydrogenase 1 (Mus musculus, UniProt P50172); assay: Inhibition of mouse 11betaHSD1 expressed in CHO cells by cell based assay
T2 sequence (P50172 whole entry): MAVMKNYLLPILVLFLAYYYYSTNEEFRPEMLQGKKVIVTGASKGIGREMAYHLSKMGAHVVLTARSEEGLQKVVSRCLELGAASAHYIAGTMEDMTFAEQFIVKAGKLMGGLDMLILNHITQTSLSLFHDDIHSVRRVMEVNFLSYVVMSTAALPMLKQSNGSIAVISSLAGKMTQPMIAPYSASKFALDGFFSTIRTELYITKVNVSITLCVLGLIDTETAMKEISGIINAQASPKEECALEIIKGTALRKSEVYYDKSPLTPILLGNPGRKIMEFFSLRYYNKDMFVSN

[4] = molecular target: T2, 11-beta-hydroxysteroid dehydrogenase 1; assay: Inhibition of C57BL/6 mouse 11betaHSD1 in presence of human serum
[5] = Clearance in mouse at 2 mg/kg, iv; format: ADME, organism-based; design: dose 2 mg/kg, route intravenous; conditions: in vivo
[6] = species: Rattus norvegicus; assay: Effect on glucose level in cortisone-induced Sprague-Dawley rat hyperinsulinemia model; format: functional, organism-based
Outline: (§1)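 Male SD rats given cortisone in drinking water (2 mg/mL); inhibitors dosed orally b.i.d. for 7 days. On day 7, body weight, food intake, liquid consumption, plasma glucose and serum insulin were measured; insulin reduction expressed as percent.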

[7] = Oral bioavailability in mouse at 30 mg/kg; format: ADME, organism-based; conditions: in vivo
[8] = molecular target: 11-beta-hydroxysteroid dehydrogenase 1 (Rattus norvegicus, UniProt P16232); assay: Inhibition of rat 11betaHSD1
Chain of 11-beta-hydroxysteroid dehydrogenase 1 (Rattus norvegicus, UniProt P16232) (P16232 whole entry): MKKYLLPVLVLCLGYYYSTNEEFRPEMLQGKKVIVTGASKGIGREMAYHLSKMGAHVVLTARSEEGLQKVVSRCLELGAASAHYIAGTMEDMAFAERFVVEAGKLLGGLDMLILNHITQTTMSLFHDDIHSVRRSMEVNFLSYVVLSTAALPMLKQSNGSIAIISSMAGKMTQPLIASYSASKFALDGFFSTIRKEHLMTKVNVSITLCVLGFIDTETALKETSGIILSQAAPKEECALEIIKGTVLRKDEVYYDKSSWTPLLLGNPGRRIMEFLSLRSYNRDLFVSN
Outline: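 Potency against rat enzyme measured in a cell-based assay using CHO cells expressing rat 11β-HSD1; IC50 reported.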

[9] = Cmax in Sprague-Dawley rat at 30 mg/kg, po; format: ADME, organism-based; design: dose 30 mg/kg, route oral; conditions: in vivo
Outline: (§2)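 Oral PK in rats; single dose 30 mg/kg by gavage, formulated in 0.5% methyl cellulose/2% Tween; plasma exposure reported as Cmax (ng/mL) and AUC (ng·h/mL).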

[10] = Metabolic stability assessed as half life in mouse liver microsomes
[11] = tested on: Rattus norvegicus; assay: Ex vivo inhibition of 11betaHSD1 in Sprague-Dawley rat assessed as conversion of [3H]cortisone to [3H]cortisole in liver at 30 mg/kg, po after 2 hrs; format: functional
[12] = tested on: Rattus norvegicus; assay: Effect on cortisone-induced Sprague-Dawley rat hyperinsulinemia model assessed as reduction in insulin at 60 mg/kg, bid after 7 days; format: functional; design: scale not given: the % may be the effect or the level left; outline: as §1
[13] = AUC in Sprague-Dawley rat at 30 mg/kg, po; format: ADME, organism-based; design: dose 30 mg/kg, route oral; conditions: plasma; outline: as §2
[14] = tested on: Mus musculus; assay: Ex vivo inhibition of 11betaHSD1 in C57BL/6 mouse assessed as conversion of [3H]cortisone to [3H]cortisole in liver at 10 mg/kg, po; format: functional; conditions: C57BL/6, Liver
[15] = Metabolic stability assessed as half life in human liver microsomes
[16] = tested on: Mus musculus; assay: Ex vivo inhibition of 11betaHSD1 in C57BL/6 mouse assessed as conversion of [3H]cortisone to [3H]cortisole in liver at 30 mg/kg, po; format: functional; conditions: C57BL/6, Liver
Outline: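 Mice dosed orally; sacrificed 5 h after dosing. Liver samples taken and 11β-HSD1 conversion of cortisone to cortisol measured; percent inhibition reported.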

[17] = tested on: Rattus norvegicus; assay: Effect on cortisone-induced Sprague-Dawley rat hyperinsulinemia model assessed as reduction in insulin at 30 mg/kg, bid after 7 days; format: functional; design: scale not given: the % may be the effect or the level left; outline: as §1

Chain of 11-beta-hydroxysteroid dehydrogenase 1 (Homo sapiens, UniProt P28845) (P28845 whole entry): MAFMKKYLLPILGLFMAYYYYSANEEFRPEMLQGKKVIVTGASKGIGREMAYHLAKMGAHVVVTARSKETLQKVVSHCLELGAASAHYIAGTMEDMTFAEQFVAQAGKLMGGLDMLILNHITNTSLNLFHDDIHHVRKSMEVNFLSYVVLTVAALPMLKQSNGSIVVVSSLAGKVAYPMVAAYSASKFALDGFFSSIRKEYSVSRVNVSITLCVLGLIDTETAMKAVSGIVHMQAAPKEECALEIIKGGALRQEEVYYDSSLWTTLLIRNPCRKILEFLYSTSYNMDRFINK

Row | SMILES | IC50 [1] | Activity [2] | IC50 [3] | IC50 [4] | half-life [10] | also measured
1 | C[C@@H]1CN(c2ccc(F)cc2C(F)(F)F)CCN1S(=O)(=O)c1cccc(-n2cnnc2)c1 | 120 nM | inactive | 230 nM | 120 nM | – | –
2 | C[C@@H]1CN(c2ccc(F)cc2C(F)(F)F)CCN1S(=O)(=O)c1cccc(-n2cncn2)c1 | 26 nM | inactive | 10 nM | 42 nM | 12 min | clearance [5]: 13 mL/min/kg; Activity [6]: inactive; bioavailability [7]: 34%; IC50 [8]: 81 nM; Cmax [9]: 149 ng/mL; inhibition in vivo at 30 mg/kg [11]: 59%; Activity [12]: 34%; AUC [13]: 1040 ng·h/mL; inhibition in vivo at 10 mg/kg [14]: 44%
3 | C[C@@H]1CN(c2ccccc2C(F)(F)F)CCN1S(=O)(=O)c1ccc(Cl)c(Cl)c1 | 10 nM | inactive | 10 nM | – | 3 min | half-life [15]: 5 min
4 | C[C@@H]1CN(c2ccc(F)cc2C(F)(F)F)CCN1S(=O)(=O)c1cccc(-n2ccnc2)c1 | 74 nM | inactive | 11 nM | 73 nM | – | –
5 | C[C@@H]1CN(c2ccc(F)cc2C(F)(F)F)CCN1S(=O)(=O)c1cccc(OC(C)(C)C(=O)O)c1 | 300 nM | inactive | 37 nM | 130 nM | > 30 min | clearance [5]: 25 mL/min/kg; Activity [6]: inactive; Activity [17]: 30%; bioavailability [7]: 100%; IC50 [8]: 110 nM; Cmax [9]: 9180 ng/mL; inhibition in vivo at 30 mg/kg [11]: 35%; AUC [13]: 51100 ng·h/mL; inhibition in vivo at 30 mg/kg [16]: 38%
6 | O=C1CN(S(=O)(=O)c2ccc(Cl)c(Cl)c2)CCN1c1ncccc1C(F)(F)F | 9900 nM | inactive | > 10000 nM | – | 30 min | half-life [15]: 30 min
7 | O=S(=O)(c1ccc(Cl)c(Cl)c1)N1CCN(c2ccccc2C(F)(F)F)CC1 | 52 nM | inactive | 420 nM | – | 3 min | half-life [15]: 4 min
8 | O=S(=O)(c1ccc(Cl)c(Cl)c1)N1CCN(c2ncccc2C(F)(F)F)CC1 | 61 nM | inactive | 190 nM | – | 5 min | half-life [15]: 5 min
9 | C[C@@H]1CN(c2ncccc2Cl)[C@@H](C)CN1S(=O)(=O)c1ccc(Cl)c(Cl)c1 (relative stereo) | 1600 nM | inactive | 4700 nM | – | 2 min | half-life [15]: 3 min
10 | C[C@@H]1CN(c2ncccc2Cl)C[C@H](C)N1S(=O)(=O)c1ccc(Cl)c(Cl)c1 | 1300 nM | inactive | 6900 nM | – | 3 min | half-life [15]: 6 min
11 | O=S(=O)(c1ccc(Cl)c(Cl)c1)N1CCN(c2ccc(F)cc2C(F)(F)F)CC1 | 68 nM | inactive | 250 nM | – | 8 min | half-life [15]: 12 min
12 | O=C1CN(c2ncccc2C(F)(F)F)CCN1S(=O)(=O)c1ccc(Cl)c(Cl)c1 | 500 nM | inactive | > 10000 nM | – | 6 min | half-life [15]: 2 min
13 | CCNC(=O)N1CCN(c2cccc(S(=O)(=O)N3CCN(c4ccc(F)cc4C(F)(F)F)C[C@H]3C)c2)CC1 | 370 nM | inactive | 12 nM | 220 nM | – | –

More lines, main results first:

Row | IC50 [1] | Activity [2] | IC50 [3] | IC50 [4] | half-life [10] | SMILES | also measured
14 | 28 nM | inactive | 20 nM | 41 nM | – | C[C@@H]1CN(c2ccc(F)cc2C(F)(F)F)CCN1S(=O)(=O)c1cccc(N2CC[C@H](O)C2)c1 | –
15 | 10 nM | inactive | 13 nM | 11 nM | 11 min | C[C@@H]1CN(c2ccc(F)cc2C(F)(F)F)CCN1S(=O)(=O)c1cccc(N2CCC(O)C2)c1 (stereo partly drawn) | clearance [5]: 54 mL/min/kg; Activity [6]: inactive; bioavailability [7]: 9%; IC50 [8]: 13 nM; Cmax [9]: 185 ng/mL; inhibition in vivo at 30 mg/kg [11]: 62%; Activity [12]: 19%; AUC [13]: 1040 ng·h/mL; inhibition in vivo at 30 mg/kg [16]: 47%
16 | 160 nM | inactive | 10 nM | 90 nM | > 30 min | C[C@@H]1CN(c2ccc(F)cc2C(F)(F)F)CCN1S(=O)(=O)c1cccc(N2CCC(C(=O)O)C2)c1 (stereo partly drawn) | clearance [5]: 55 mL/min/kg; bioavailability [7]: 100%; inhibition in vivo at 30 mg/kg [16]: 36%
17 | 13 nM | inactive | 12 nM | 100 nM | – | C[C@@H]1CN(c2ccc(F)cc2C(F)(F)F)CCN1S(=O)(=O)c1cccc(-n2cccn2)c1 | –
18 | 330 nM | inactive | 11 nM | 220 nM | – | COC(=O)N1CCN(c2cccc(S(=O)(=O)N3CCN(c4ccc(F)cc4C(F)(F)F)C[C@H]3C)c2)CC1 | –
19 | 32 nM | inactive | 11 nM | 14 nM | – | C[C@@H]1CN(c2ccc(F)cc2C(F)(F)F)CCN1S(=O)(=O)c1cccc(N2CCC(C(N)=O)C2)c1 (stereo partly drawn) | –
20 | 69 nM | inactive | 27 nM | 32 nM | – | C[C@@H]1CN(c2ccc(F)cc2C(F)(F)F)CCN1S(=O)(=O)c1cccc(N2CCCC2C(=O)O)c1 (stereo partly drawn) | –
21 | > 10000 nM | inactive | 160 nM | 190 nM | – | C[C@@H]1CN(c2ccc(F)cc2C(F)(F)F)CCN1S(=O)(=O)c1cccc(N2CCNCC2)c1 | –
22 | 13 nM | inactive | 11 nM | 56 nM | – | C[C@@H]1CN(c2ccc(F)cc2C(F)(F)F)CCN1S(=O)(=O)c1cccc(N2CCOCC2)c1 | –
23 | 11 nM | inactive | 10 nM | 55 nM | – | COC(=O)C1CCN(c2cccc(S(=O)(=O)N3CCN(c4ccc(F)cc4C(F)(F)F)C[C@H]3C)c2)C1 (stereo partly drawn) | –
24 | 61 nM | inactive | 16 nM | 56 nM | – | C[C@@H]1CN(c2ccc(F)cc2C(F)(F)F)CCN1S(=O)(=O)c1cccc(N2CCCC2)c1 | –
25 | 30 nM | inactive | 29 nM | 45 nM | – | CCN1CCN(c2cccc(S(=O)(=O)N3CCN(c4ccc(F)cc4C(F)(F)F)C[C@H]3C)c2)CC1 | –
26 | 15 nM | inactive | 10 nM | 67 nM | – | C[C@@H]1CN(c2ccc(F)cc2C(F)(F)F)CCN1S(=O)(=O)c1cccc(N2CCCCC2)c1 | –
27 | 490 nM | inactive | 150 nM | 250 nM | – | CC(C)N1CCN(c2cccc(S(=O)(=O)N3CCN(c4ccc(F)cc4C(F)(F)F)C[C@H]3C)c2)CC1 | –
28 | 10 nM | inactive | 12 nM | 13 nM | – | C[C@@H]1CN(c2ccc(F)cc2C(F)(F)F)CCN1S(=O)(=O)c1cccc(N2CC[C@@H](O)C2)c1 | –
29 | 21 nM | inactive | 12 nM | 28 nM | 15 min | C[C@@H]1CN(c2ccc(F)cc2C(F)(F)F)CCN1S(=O)(=O)c1cccc(N2CCN(C)CC2)c1 | clearance [5]: 36 mL/min/kg; Activity [6]: inactive; bioavailability [7]: 79%; IC50 [8]: 42 nM; Cmax [9]: 246 ng/mL; inhibition in vivo at 30 mg/kg [11]: 32%; Activity [12]: 11%; AUC [13]: 2280 ng·h/mL; inhibition in vivo at 30 mg/kg [16]: 45%

Reference: ChEMBL document CHEMBL1155083, “Piperazine sulfonamides as potent, selective, and orally available 11beta-hydroxysteroid dehydrogenase type 1 inhibitors with efficacy in the rat cortisone-induced hyperinsulinemia model” (J Med Chem, 2008)
